From ChEMBL document CHEMBL4513216, “Probing the Open Global Health Chemical Diversity Library for Multistage-Active Starting Points for Next-Generation Antimalarials” (ACS Infect Dis, 2020)

Experiment: Toxicity liver stage against HepG2, at 10uM
Format: cell-based
Design: test concentration 10 uM, cell line HepG2-A16-CD81EGFP
Settings: human, HepG2-A16-CD81EGFP cells; read-out: INHIBITION
How it was run: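 Uninfected HepG2-A16-CD81EGFP cells, 3 × 10^3 per well, 1536-well, plated on prespotted compound at 10 μM final, parasite-free screening media added to match infected plates; puromycin 10 μM positive, DMSO 0.5% negative; run in parallel with 48 h PbLuc assay at 37 °C, 5% CO2; viability by CellTiter-Glo luminescence, normalized to controls.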

Row | Compound | cytotoxicity at 10 µM [%]
1 | CC[C@H]1CN2CC[C@H]1C[C@@H]2CNCc1ccc(N(C)C)cc1 | -5.66
2 | CN(C)C(=O)CN1CCC2(CC1)CC(=O)c1c(ccc3ccccc13)O2 | 3.28
3 | Cn1ncc2c1NC(=O)CSC2c1ccc2c(c1)OCO2 (centres undefined) | 0.435
4 | CCSc1nc(N)c(NC(=O)c2ccc(C)cc2)c(=O)[nH]1 | -57.3
5 | COc1cn(CC(N)=O)c(CSc2nc(C)cc(C)n2)cc1=O | -30.2
6 | O=c1c(S(=O)(=O)N2CCCC2)cccn1Cc1ccc(F)cc1Cl | 12
7 | COc1ccc(C(=O)NCC(C)(O)CCc2ccccc2)cc1 (centres undefined) | -7.39
8 | O=C(c1cc(Br)ccc1-n1cnnn1)N1CCCCC1 | -1.25
9 | O=c1[nH]c2c(c(=O)n1C1CCCCC1)CCC2Nc1ccccn1 (centres undefined) | -8.02
10 | CC1CCN(c2nc3ncc4c(c3c(=O)[nH]2)CC(C)(C)CC4=O)CC1 | 3.49
11 | CCOC(=O)N1CCN(C(=O)c2sc(-c3ccncc3)nc2C)CC1 | -3.3
12 | CNC(=O)c1cc(S(=O)(=O)C(C)C)cs1 | 5.08
13 | COc1ccc(OC)c(C(C)Nc2ncnc3c2NC(=O)CN3)c1 (centres undefined) | 10.6
14 | CCC(=O)Nc1nnc(CCCOc2ccccc2)s1 | -0.834
15 | CC1(C(N)=O)CN(S(=O)(=O)c2cccc(F)c2)CCO1 (centres undefined) | 6.73
16 | COCC(=O)N1C[C@@H](c2cc(O)nc(C)n2)[C@H](c2ccccc2F)C1 | 5.62
17 | Cc1c[nH]nc1C1CN(c2cnccn2)CCO1 (centres undefined) | 4.34
18 | Cc1nccc(C2CCCN(S(=O)(=O)N3CCOCC3)C2)n1 (centres undefined) | 6.08
19 | Cc1ncc(-c2ccncc2)c(C2CCN(C(=O)c3ccno3)CC2)n1 | 2.08
20 | Cc1noc(C)c1-c1ccnc(C2CCN(C3CCOCC3)CC2)c1 | -28.7
21 | C[C@]1(O)CN(Cc2ncccc2F)CC[C@@H]1Oc1ccccc1 | -21
22 | CN1CCCCC1c1ncc2c(n1)CCN(Cc1ccc(F)cc1)C2 (centres undefined) | -17.6

Row | Compound | cytotoxicity at 10 µM [%]
23 | O=C(NCCO)Nc1cnc2cc(Cl)ccc2c1O | -30.2
24 | Fc1cccc(Cl)c1CN1CCC(c2n[nH]c3ncccc23)CC1 | -13.7
25 | CC(C)Cc1cc(C(=O)N2CCC(N3CCCC3)CC2)cc(O)n1 | 4.64
26 | Cc1noc(C(C)C)c1C(=O)NCC1CCCN1Cc1ccccc1 (centres undefined) | -4.45
27 | Cc1[nH]ncc1CCCNC(=O)N1CCC(CC(N)=O)CC1 | 5.45
28 | COCCN(Cc1ccc(C)o1)C(=O)Nc1nnc(C(F)F)s1 | 1.24
29 | CCN1CCN2CCCN(S(=O)(=O)c3cccc(F)c3)C2C1=O (centres undefined) | 5.18
30 | NC(=O)CN1CCN(S(=O)(=O)N2CCCC2c2ccco2)CC1 (centres undefined) | -3.48
31 | CCCc1cc(N(CCOC)CC(F)F)n2ncnc2n1 | 4.81
32 | CCc1oc(C(=O)OC)cc1Cn1cccc(C(F)(F)F)c1=O | -2.13
33 | CN(CCCNC(=O)C1CCc2cn[nH]c2C1)c1ccccc1 (centres undefined) | -5.19
34 | CN(Cc1ccncc1)C(=O)Nc1cnn(CC(N)=O)c1 | -3.07
35 | COc1ccc(Cl)c(NCC(=O)NCC(=O)N2CCCC2)c1 | -5.7
36 | CCOc1ccc(NS(=O)(=O)c2cc(C)c(C(=O)O)s2)cc1F | -3.24
37 | CC(C)C(=O)NCCC(=O)N1CCN(c2ccccn2)CC1 | -6.13
38 | Cc1ccc(CNCc2c(C(C)C)nn(C)c2N2CCOCC2)s1 | -3.03
39 | CCOc1cncc(N2CCCC2c2nnc3n2CCCCC3)n1 (centres undefined) | -5.93
40 | O=C(NCCn1ccnc1)c1cncc(Br)c1 | 17.7
41 | CC(=O)NCCC(=O)NCC1(c2c(F)cccc2F)CCCC1 | -2.75
42 | CC(C)(C)CC(=O)Nc1ccc(S(C)(=O)=O)nc1 | -3.05
43 | CC1CCCCN1S(=O)(=O)NCc1cccnc1OC1CCCC1 (centres undefined) | -89.8
44 | CNC(=O)CCN1CCCC1c1ccccc1Br (centres undefined) | 15.3

Row | Compound | cytotoxicity at 10 µM [%]
45 | Cc1cc(C(=O)N2CCC(N3CCNC3=O)CC2)nn1C(C)(C)C | 5.56
46 | CCc1ccc(C(=O)O)cc1S(=O)(=O)N(C)c1cccc(C#N)c1 | -2.08
47 | CC(C)N(C)C(=O)c1ccc(Cl)c(NC(=O)COCC2CC2)c1 | 6.14
48 | Cc1ccccc1-n1cnc(Cl)c1C(=O)O | -4.11
49 | CCCN(CC(F)(F)F)C(=O)c1cc(F)cc2[nH]cnc12 | 3.19
50 | N#Cc1ccc(CNc2cnn(CCN3CCOCC3)c2)cc1 | -5.75
51 | CC(CN(C)C(=O)c1cn(C)nc1-c1ccc(F)cc1F)C(=O)O (centres undefined) | 0.184
52 | Cc1nncn1CCNC(=O)C(C)(C)c1cccc(Cl)c1 | 8.55
53 | N#Cc1cccc(CS(=O)(=O)NCCC(O)c2ccccc2)c1 (centres undefined) | 0.692
54 | CC(C1CC1)N(C)C(=O)c1cnc(-c2ccc3c(c2)OCO3)s1 (centres undefined) | -7.06
55 | O=C(Cc1ccccn1)N1C[C@H]2CN(Cc3ccccn3)C[C@H]2C1 | -108
56 | CS(=O)(=O)N1CCOCC2(CCN(c3cnccn3)CC2)C1 | -107
57 | CN(C)C(=O)C1CCC2(CCN(C(=O)Nc3ccccc3)CC2)O1 (centres undefined) | -106
58 | CN(C)C(=O)c1cnc2n1CCN(Cc1ccncc1)C2 | -69.4
59 | CNC(=O)[C@@]12CCO[C@@H]1CCN(Cc1c(C)noc1C)C2 | -70.5
60 | Cc1ccc(S(=O)(=O)NCC2COCc3c(C)nnn3C2)cc1F (centres undefined) | -4.55
61 | COCCn1ccnc1CN1CCc2[nH]cnc2C1c1ccccn1 (centres undefined) | -3.3
62 | CS(=O)(=O)N1CCC2(CC1)c1ccccc1[C@@H](N1CCSCC1)[C@@H]2O | -9.71
63 | CC(C)C1CN(S(C)(=O)=O)CCCN1Cc1ccc(F)cc1 (centres undefined) | 1.81
64 | CCCn1cc(S(=O)(=O)N[C@H]2CN(C(C)=O)C[C@@H]2C2CC2)cn1 | -1.48
65 | Cc1nn(C)c(C)c1-c1ccnc(N2CCCN(CC(C)C)CC2)n1 | 5.78
66 | Cc1ccnc(N2CCN(C[C@]3(O)CCCN4CCCC[C@@H]43)CC2)c1 | 3.78

Row | Compound | cytotoxicity at 10 µM [%]
67 | Cc1cnc(C(=O)NCC2CCOc3ccccc3C2)cn1 (centres undefined) | 5.06
68 | Cc1ocnc1C(=O)N(Cc1cccnc1)C[C@@H]1CCC(=O)N1 | 8.83
69 | Cc1ccsc1C(=O)N1C[C@@H](C(=O)O)[C@H](C(C)C)C1 | 9.42
70 | CN1CCN(Cc2ccc(-c3ccc(C(N)=O)cc3)nc2)CC1 | 5.58
71 | CCO[C@H]1CN(C)C[C@@H]1NC(=O)c1cc(C)nc2c(C)cccc12 | 3.28
72 | Cc1cc(C)n(C2CCN(C(=O)c3cn4ccsc4n3)C2)n1 (centres undefined) | 6.59
73 | Cc1ccc(C(=O)N2CCC(=O)N(CC3CC3)C(C(C)C)C2)c(=O)[nH]1 (centres undefined) | -15
74 | OC1CCN(C2CCN(c3ccc(Cn4ccnc4)cn3)CC2)CC1 | -2.05
75 | CCN(C)S(=O)(=O)NCC1CCN(Cc2ccccc2C)CC1 | -4.93
76 | COc1cccc([C@@H]2CCN(Cc3[nH]nc(C)c3Cl)C[C@H]2O)c1 | -3.26
77 | Cc1cnccc1NCCNC(=O)C1CCCN(Cc2ccco2)C1 (centres undefined) | -7.67
78 | CCCc1nc(C(=O)NCCCn2nnc3ccccc32)cs1 | -14
79 | CC(CNc1nccc(C(C)C)n1)Oc1cccnc1 (centres undefined) | 4.34
80 | COc1ncccc1-c1ncccc1NC(=O)C(C)C | 3.78
81 | NC(=O)c1cncc(Oc2cccc(CN3CCCC3)c2Cl)n1 | -3.47
82 | Cc1cccnc1CN1CCN(C(=O)CCn2ccc(=O)[nH]c2=O)CC1 | 1.99
83 | C[C@@H]1CN(C(=O)C2(Cn3cccn3)CC2)CC[C@@]1(O)C1CC1 | -2.6
84 | CCc1ncc(C(=O)N2CC(Oc3ccccc3Cl)C2)cn1 | 45.7
85 | CCc1ccc2occ(CC(=O)N3CCC4(CCCN(C)C4=O)C3)c2c1 (centres undefined) | -14.5
86 | Cc1cccc(CN2CCCC(O)(CNCc3ncccc3C)C2=O)c1 (centres undefined) | -7.4
87 | CCC(C(=O)N(C)CCC1=CCN(C)CC1)c1ccccc1 (centres undefined) | -10.9
88 | CN1CCC2(CC1)CN(C(=O)c1onc3ccccc13)CCCN2C | 8.31

Row | Compound | cytotoxicity at 10 µM [%]
89 | CCc1nccn1-c1cncc(C2CCCN2Cc2cccnc2)n1 (centres undefined) | 5.82
90 | c1cc2c(cc1CN(Cc1nc(C3CC3)no1)C1CCCC1)OCO2 | -10.6
91 | c1ccc(Cc2nnc(CN3CCCC3Cn3cccn3)o2)cc1 (centres undefined) | -11.7
92 | CC(C)(C)n1cc(C(=O)N2CCN(Cc3ccncc3)CC2)cn1 | -12.8
93 | CCc1ncc2c(n1)CN(CC(=O)Nc1nnc(C)s1)CC2 | 2.94
94 | Cc1noc(C)c1C(=O)NCc1ccc(N2CCOC(C)C2)nc1 (centres undefined) | -3.46
95 | Cc1cc(CN(C)C(=O)c2ccnc(N(C)C)c2)no1 | 5.46
96 | Cc1nc(C)n(CC2CCCN2Cc2nc3ccccc3n2C)n1 (centres undefined) | -2.21
97 | Cc1cnn(CC2CN(CC(=O)NCc3ccccn3)CCO2)c1 (centres undefined) | -5.8
98 | COc1cccc2c(C)c(C(=O)N3CCNCC3C(N)=O)[nH]c12 (centres undefined) | 1.67
99 | Cn1ccc(C(=O)N2C[C@@H]3CCN(c4cnccn4)C[C@@H]3C2)n1 | -106
100 | CN(C)C(=O)CO[C@H]1CO[C@@]2(CCN(Cc3ccsc3)C2)C1 | -111
101 | c1cn(-c2cnc(C3CCCNC3)cn2)cn1 (centres undefined) | -25.2
102 | Cc1cc2c(=O)n3c(nc2s1)CCN(Cc1cnn(C)c1C)CC3 | 3.06
103 | Cc1cc(CN2CC[C@H]3C(=O)N(c4ccsc4)CCO[C@H]3C2)no1 | -69.2
104 | COCCN1C(=O)CC(c2cccnc2)C12CCN(C(=O)C1CC1)CC2 (centres undefined) | -104
105 | O=C(c1ccco1)N1CC[C@@H](N2CCOCC2)[C@@H]1Cc1ccncc1 | -78.2
106 | Cc1cc(C(=O)N2CCO[C@H]3[C@H](OCCN(C)C)CC[C@@H]32)c(C)[nH]1 | 7.07
107 | CC(C)N1CCc2c(CNC(=O)c3nccn3C)cncc2C1 | -106
108 | NCC1CCC(C(NC(=O)c2ccccn2)c2ccccn2)CC1 (centres undefined) | 2
109 | CC(C)NC(=O)[C@H]1C[C@H]2CN(C(=O)NC(C)C)C[C@@H]1O2 | -105
